From ChEMBL document CHEMBL1165995, “Anti-ischemia steroidal saponins from the seeds of Allium fistulosum” (2010)

How the values were obtained:
Format in all cases: functional
Conditions in all cases: Homo sapiens, read-out: Activity
HUVEC [1] = experiment: Antiischemic activity against hypoxia/reoxygenation-induced cell injury in HUVEC assessed as cell viability at 50 uM by MTT assay
Method in brief: (§1)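 HUVEC given hypoxia/reoxygenation (H/R) injury and treated with saponin at one of six dose groups (0.5, 1, 5, 10, 50, 100 µM). Viability was read by MTT assay, with untreated control cells and H/R-only cells as references. Values are mean ± SEM of three independent experiments, and significance was tested against the H/R group.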

HUVEC [2] = experiment: Antiischemic activity against hypoxia/reoxygenation-induced cell injury in HUVEC assessed as cell viability at 10 uM by MTT assay; method in brief: as §1
HUVEC [3] = experiment: Antiischemic activity against hypoxia/reoxygenation-induced cell injury in HUVEC assessed as cell viability at 100 uM by MTT assay; method in brief: as §1
HUVEC [4] = experiment: Antiischemic activity against hypoxia/reoxygenation-induced cell injury in HUVEC assessed as cell viability at 5 uM by MTT assay; method in brief: as §1
HUVEC [5] = experiment: Antiischemic activity against hypoxia/reoxygenation-induced cell injury in HUVEC assessed as cell viability at 1 uM by MTT assay; method in brief: as §1
HUVEC [6] = experiment: Antiischemic activity against hypoxia/reoxygenation-induced cell injury in HUVEC assessed as cell viability at 0.5 uM by MTT assay; method in brief: as §1

C[C@@H](CC[C@@]1(O)O[C@H]2C[C@H]3[C@@H]4CC=C5C[C@@H](O[C@@H]6O[C@H](CO)[C@@H](O[C@@H]7O[C@@H](C)[C@H](O)[C@@H](O)[C@H]7O)[C@H](O)[C@H]6O[C@@H]6O[C@@H](C)[C@H](O)[C@@H](O)[C@H]6O)CC[C@]5(C)[C@H]4CC[C@]3(C)[C@H]2[C@@H]1C)CO[C@@H]1O[C@H](CO)[C@@H](O)[C@H](O)[C@H]1O
viability at 50 µM (HUVEC [1]): 74.3% | viability at 10 µM (HUVEC [2]): 72.1% | viability at 100 µM (HUVEC [3]): 68.6% | viability at 5 µM (HUVEC [4]): 69.4% | viability at 1 µM (HUVEC [5]): 63.5% | viability at 0.5 µM (HUVEC [6]): 60.7%

C[C@@H](CC[C@@]1(O)O[C@H]2C[C@H]3[C@@H]4CC=C5C[C@@H](O[C@@H]6O[C@H](CO)[C@@H](O[C@@H]7O[C@@H](C)[C@H](O[C@@H]8O[C@@H](C)[C@H](O)[C@@H](O)[C@H]8O)[C@@H](O)[C@H]7O)[C@H](O)[C@H]6O[C@@H]6O[C@@H](C)[C@H](O)[C@@H](O)[C@H]6O)CC[C@]5(C)[C@H]4CC[C@]3(C)[C@H]2[C@@H]1C)CO[C@@H]1O[C@H](CO)[C@@H](O)[C@H](O)[C@H]1O
viability at 50 µM (HUVEC [1]): 73.6% | viability at 10 µM (HUVEC [2]): 73.3% | viability at 100 µM (HUVEC [3]): 62.8% | viability at 5 µM (HUVEC [4]): 69.5% | viability at 1 µM (HUVEC [5]): 65.2% | viability at 0.5 µM (HUVEC [6]): 64%

CC1=C(CC[C@H](C)CO[C@@H]2O[C@H](CO)[C@@H](O)[C@H](O)[C@H]2O)O[C@H]2C[C@H]3[C@@H]4CC=C5C[C@@H](O[C@@H]6O[C@H](CO)[C@@H](O[C@@H]7O[C@@H](C)[C@H](O)[C@@H](O)[C@H]7O)[C@H](O)[C@H]6O[C@@H]6O[C@@H](C)[C@H](O)[C@@H](O)[C@H]6O)C(=O)C[C@]5(C)[C@H]4CC[C@]3(C)[C@@H]12 [FISTULOSAPONIN A]
viability at 50 µM (HUVEC [1]): 86.3% | viability at 10 µM (HUVEC [2]): 82.7% | viability at 100 µM (HUVEC [3]): 78.2% | viability at 5 µM (HUVEC [4]): 80.1% | viability at 1 µM (HUVEC [5]): 76.3% | viability at 0.5 µM (HUVEC [6]): 59.5%

C[C@@H](CC[C@@]1(O)O[C@H]2C[C@H]3[C@@H]4CC=C5C[C@@H](O[C@@H]6O[C@H](CO)[C@@H](O[C@@H]7O[C@@H](C)[C@H](O)[C@@H](O)[C@H]7O)[C@H](O)[C@H]6O[C@@H]6O[C@@H](C)[C@H](O)[C@@H](O)[C@H]6O)C(=O)C[C@]5(C)[C@H]4CC[C@]3(C)[C@H]2[C@@H]1C)CO[C@@H]1O[C@H](CO)[C@@H](O)[C@H](O)[C@H]1O [FISTULOSAPONIN B]
viability at 50 µM (HUVEC [1]): 82.1% | viability at 10 µM (HUVEC [2]): 79.4% | viability at 100 µM (HUVEC [3]): 74.8% | viability at 5 µM (HUVEC [4]): 77.2% | viability at 1 µM (HUVEC [5]): 71.8% | viability at 0.5 µM (HUVEC [6]): 65.7%

C[C@@H](CC[C@@]1(O)O[C@H]2C[C@H]3[C@@H]4CC=C5C[C@@H](O[C@@H]6O[C@H](CO)[C@@H](O)[C@H](O)[C@H]6O[C@@H]6O[C@@H](C)[C@H](O[C@@H]7O[C@@H](C)[C@H](O)[C@@H](O)[C@H]7O)[C@@H](O)[C@H]6O)C(=O)C[C@]5(C)[C@H]4CC[C@]3(C)[C@H]2[C@@H]1C)CO[C@@H]1O[C@H](CO)[C@@H](O)[C@H](O)[C@H]1O [FISTULOSAPONIN C]
viability at 50 µM (HUVEC [1]): 84.6% | viability at 10 µM (HUVEC [2]): 81.2% | viability at 100 µM (HUVEC [3]): 69.5% | viability at 5 µM (HUVEC [4]): 79.7% | viability at 1 µM (HUVEC [5]): 74.8% | viability at 0.5 µM (HUVEC [6]): 71.7%

C[C@@H](CC[C@@]1(O)O[C@H]2C[C@H]3[C@@H]4CC=C5C[C@@H](O[C@@H]6O[C@H](CO)[C@@H](O)[C@H](O)[C@H]6O[C@@H]6O[C@H](CO)[C@@H](O)[C@H](O)[C@H]6O[C@@H]6O[C@H](CO)[C@@H](O)[C@H](O)[C@H]6O)C(=O)C[C@]5(C)[C@H]4CC[C@]3(C)[C@H]2[C@@H]1C)CO[C@@H]1O[C@H](CO)[C@@H](O)[C@H](O)[C@H]1O [FISTULOSAPONIN D]
viability at 50 µM (HUVEC [1]): 82.4% | viability at 10 µM (HUVEC [2]): 79.8% | viability at 100 µM (HUVEC [3]): 75.6% | viability at 5 µM (HUVEC [4]): 78.2% | viability at 1 µM (HUVEC [5]): 72.6% | viability at 0.5 µM (HUVEC [6]): 68.9%

CC1=C(CC[C@H](C)CO[C@@H]2O[C@H](CO)[C@@H](O)[C@H](O)[C@H]2O)O[C@H]2C[C@H]3[C@@H]4CC=C5C[C@@H](O[C@@H]6O[C@H](CO)[C@@H](O)[C@H](O)[C@H]6O[C@@H]6O[C@H](CO)[C@@H](O)[C@H](O)[C@H]6O[C@@H]6O[C@H](CO)[C@@H](O)[C@H](O)[C@H]6O)[C@H](O)C[C@]5(C)[C@H]4CC[C@]3(C)[C@@H]12 [FISTULOSAPONIN E]
viability at 50 µM (HUVEC [1]): 75.4% | viability at 10 µM (HUVEC [2]): 77.9% | viability at 100 µM (HUVEC [3]): 68% | viability at 5 µM (HUVEC [4]): 70.2% | viability at 1 µM (HUVEC [5]): 64.3% | viability at 0.5 µM (HUVEC [6]): 60.9%

C[C@@H](CC[C@@]1(O)O[C@H]2C[C@H]3[C@@H]4CC=C5C[C@@H](O[C@@H]6O[C@H](CO)[C@@H](O)[C@H](O)[C@H]6O[C@@H]6O[C@H](CO)[C@@H](O)[C@H](O)[C@H]6O[C@@H]6O[C@H](CO)[C@@H](O)[C@H](O)[C@H]6O)[C@H](O)C[C@]5(C)[C@H]4CC[C@]3(C)[C@H]2[C@@H]1C)CO[C@@H]1O[C@H](CO)[C@@H](O)[C@H](O)[C@H]1O [FISTULOSAPONIN F]
viability at 50 µM (HUVEC [1]): 77.4% | viability at 10 µM (HUVEC [2]): 75.5% | viability at 100 µM (HUVEC [3]): 71.2% | viability at 5 µM (HUVEC [4]): 74.1% | viability at 1 µM (HUVEC [5]): 68.3% | viability at 0.5 µM (HUVEC [6]): 62.3%

C[C@@H](CC[C@@]1(O)O[C@H]2C[C@H]3[C@@H]4CC=C5C[C@@H](O[C@@H]6O[C@H](CO)[C@@H](O)[C@H](O[C@@H]7O[C@H](CO)[C@@H](O)[C@H](O)[C@H]7O)[C@H]6O[C@@H]6O[C@@H](C)[C@H](O)[C@@H](O)[C@H]6O)CC[C@]5(C)[C@H]4CC[C@]3(C)[C@H]2[C@@H]1C)CO[C@@H]1O[C@H](CO)[C@@H](O)[C@H](O)[C@H]1O [PROTOGRACILLIN]
viability at 50 µM (HUVEC [1]): 78.2% | viability at 10 µM (HUVEC [2]): 77.9% | viability at 100 µM (HUVEC [3]): 68% | viability at 5 µM (HUVEC [4]): 75.2% | viability at 1 µM (HUVEC [5]): 69.5% | viability at 0.5 µM (HUVEC [6]): 60.9%
